From ChEMBL document CHEMBL4304833, “Development of Kinase Inactive PD173955 Analogues for Reducing Production of Aβ Peptides” (ACS Med Chem Lett, 2019)
Active and inactive are the calls of the source. The rule behind the calls is not given here.

How the values were obtained:
Homo sapiens [1] = species: Homo sapiens; experiment: Inhibition of Abl (unknown origin) assessed as residual activity at 10 uM relative to control
How it was run: (§1)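 Abl and Src kinase activity measured by an outside service with compounds at 10 μM; activity reported relative to control.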

[2] = Cytotoxicity against mouse N2a695 cells assessed as reduction in cell viability at 10 uM incubated for 5 hrs by MTT assay; assay type: cell-based
How it was run: (§2)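 Viability of N2a cells by MTT assay after 5 h and 24 h incubation with compound (10 μM; one comparator at 1 μM), scored as number of viable cells.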

[3] = molecular target: Proto-oncogene tyrosine-protein kinase Src (Homo sapiens) (UniProt P12931); experiment: Inhibition of Src (unknown origin) assessed as residual activity at 10 uM relative to control; how it was run: as §1
[4] = Cytotoxicity against mouse N2a695 cells assessed as reduction in cell viability at 10 uM incubated for 24 hrs by MTT assay; assay type: cell-based; how it was run: as §2
[5] = molecular target: Beta-secretase 1 (Mus musculus) (UniProt P56818); experiment: Inhibition of BACE1 in mouse N2a695 cells assessed as reduction in Abeta42 production at 10 uM incubated for 5 hrs by ELISA relative to control; assay type: cell-based
How it was run: (§3)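 N2a695 cells treated with compound (10 μM, or 20 μM for reference compound). Aβ42 in cell supernatant measured by human Aβ ELISA.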

[6] = molecular target: Beta-secretase 1 (Mus musculus) (UniProt P56818); experiment: Inhibition of BACE1 in mouse N2a695 cells assessed as reduction in Abeta40 production at 10 uM incubated for 6 hrs by ELISA; assay type: cell-based
[7] = molecular target: Beta-secretase 1 (Mus musculus) (UniProt P56818); experiment: Inhibition of BACE1 in mouse N2a695 cells assessed as reduction in Abeta40 production at 10 uM incubated for 5 hrs by ELISA relative to control; assay type: cell-based
[8] = molecular target: Beta-secretase 1 (Mus musculus) (UniProt P56818); experiment: Inhibition of BACE1 in mouse N2a695 cells assessed as reduction in Abeta42 production at 5 uM pretreated with BACE IV for 1 hr and measured after 5 hrs by ELISA; assay type: cell-based
How it was run: (§4)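 N2a695 cells preincubated 1 h with DMSO or 0.5 μM BACE IV, then given fresh medium containing 5 μM compound. Aβ40 and Aβ42 measured by human Aβ ELISA as percent of DMSO or BACE IV-pretreated DMSO control. Duplicate or triplicate wells; average of three independent experiments.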

Mus musculus = species: Mus musculus; experiment: Inhibition of Abeta42 production in mouse N2a695 cells at 20 uM incubated for 5 hrs by ELISA; assay type: functional, cell-based; how it was run: as §3
[9] = molecular target: Beta-secretase 1 (Mus musculus) (UniProt P56818); experiment: Inhibition of BACE1 in mouse N2a695 cells assessed as reduction in Abeta40 production at 20 uM incubated for 5 hrs by ELISA; assay type: cell-based
[10] = molecular target: Beta-secretase 1 (Mus musculus) (UniProt P56818); experiment: Inhibition of BACE1 in mouse N2a695 cells assessed as reduction in Abeta40 production transfected with human APP-FL at 10 uM incubated for 5 hrs by ELISA; assay type: cell-based
How it was run: (§5)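 N2a cells transfected with human APP-FL or APP-C99 treated with compounds at 10 μM. Aβ40 and Aβ42 in supernatants measured by ELISA; controls were BACE inhibitor MK8931 0.5 μM and γ-secretase inhibitor DAPT 1 μM.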

[11] = molecular target: Beta-secretase 1 (Mus musculus) (UniProt P56818); experiment: Inhibition of BACE1 in mouse N2a695 cells transfected with human APP-FL assessed as reduction in Abeta42 production at 10 uM incubated for 5 hrs by ELISA; assay type: cell-based; how it was run: as §5
[12] = molecular target: Beta-secretase 1 (Mus musculus) (UniProt P56818); experiment: Inhibition of BACE1 in mouse N2a695 cells transfected with human APP-C99 assessed as reduction in Abeta42 production at 10 uM incubated for 5 hrs by ELISA; assay type: cell-based; how it was run: as §5
[13] = molecular target: Beta-secretase 1 (Mus musculus) (UniProt P56818); experiment: Inhibition of BACE1 in mouse N2a695 cells assessed as reduction in Abeta40 production transfected with human APP-C99 at 10 uM incubated for 5 hrs by ELISA; assay type: cell-based; how it was run: as §5
[14] = molecular target: Beta-secretase 1 (Mus musculus) (UniProt P56818); experiment: Inhibition of BACE1 in mouse N2a695 cells assessed as reduction in Abeta40 production at 5 uM pretreated with BACE IV for 1 hr and measured after 5 hrs by ELISA; assay type: cell-based; how it was run: as §4
Homo sapiens [15] = species: Homo sapiens; experiment: Inhibition of Abl (unknown origin) assessed as residual activity at 1 uM relative to control
[16] = molecular target: Proto-oncogene tyrosine-protein kinase Src (Homo sapiens) (UniProt P12931); experiment: Inhibition of Src (unknown origin) assessed as residual activity at 1 uM relative to control
[17] = Cytotoxicity against mouse N2a695 cells assessed as reduction in cell viability at 1 uM incubated for 5 and 24 hrs by MTT assay; assay type: cell-based; how it was run: as §2

Sequence of Beta-secretase 1 (Mus musculus) (P56818 whole entry): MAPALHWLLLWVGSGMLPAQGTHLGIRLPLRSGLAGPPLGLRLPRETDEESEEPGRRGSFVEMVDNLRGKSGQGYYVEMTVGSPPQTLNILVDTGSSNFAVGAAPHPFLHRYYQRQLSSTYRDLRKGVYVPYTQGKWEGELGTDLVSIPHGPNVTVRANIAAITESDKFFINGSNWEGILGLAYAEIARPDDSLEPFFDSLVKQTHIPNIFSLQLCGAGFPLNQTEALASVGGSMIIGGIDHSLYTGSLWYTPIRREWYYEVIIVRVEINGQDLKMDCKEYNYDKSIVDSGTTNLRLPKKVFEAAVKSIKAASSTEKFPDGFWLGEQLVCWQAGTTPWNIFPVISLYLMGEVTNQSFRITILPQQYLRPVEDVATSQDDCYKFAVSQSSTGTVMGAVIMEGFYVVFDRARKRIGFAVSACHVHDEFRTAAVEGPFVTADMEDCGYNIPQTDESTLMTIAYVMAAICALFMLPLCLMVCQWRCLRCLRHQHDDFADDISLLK
Sequence of Proto-oncogene tyrosine-protein kinase Src (Homo sapiens) (P12931 2-536 limits assumed): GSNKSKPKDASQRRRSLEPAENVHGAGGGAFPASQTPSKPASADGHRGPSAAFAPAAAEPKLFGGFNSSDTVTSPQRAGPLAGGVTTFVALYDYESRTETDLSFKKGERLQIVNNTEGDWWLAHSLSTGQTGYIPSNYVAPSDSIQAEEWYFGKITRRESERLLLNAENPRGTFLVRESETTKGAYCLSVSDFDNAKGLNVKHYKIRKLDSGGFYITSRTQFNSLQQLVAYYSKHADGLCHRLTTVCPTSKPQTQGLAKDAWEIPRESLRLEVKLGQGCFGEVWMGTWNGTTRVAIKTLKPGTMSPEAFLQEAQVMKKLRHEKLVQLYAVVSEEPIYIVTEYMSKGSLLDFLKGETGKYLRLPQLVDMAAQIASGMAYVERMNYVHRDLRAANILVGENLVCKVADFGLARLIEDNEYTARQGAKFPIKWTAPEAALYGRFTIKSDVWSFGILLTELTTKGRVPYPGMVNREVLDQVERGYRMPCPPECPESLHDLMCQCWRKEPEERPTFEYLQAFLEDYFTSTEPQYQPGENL

SMILES | Activity (Homo sapiens [1]) [%] | Activity [3] [%] | inhibition [5] [%] | inhibition [6] | inhibition [7] [%] | Activity [2] | Activity [4] | further results
CN1CCC(N2CCN(c3ncc4cc(-c5c(Cl)cc(NC(=O)OC(C)(C)C)cc5Cl)c(=O)n(C)c4n3)CC2)CC1 | 8.5 | 10.4 | > 50 | Active | > 50 | Non-Toxic | Toxic | 
Cc1ccc(NC(=O)c2ccc(CN3CCN(C)CC3)cc2)cc1Nc1nccc(-c2cccnc2)n1 |  |  |  | Active |  |  |  | 
Cn1c(=O)c(-c2c(Cl)cccc2Cl)cc2cnc(N3CCC(N4CCCCC4)CC3)nc21 |  |  |  | Active |  | Non-Toxic | Non-Toxic | 
Cn1c(=O)c(-c2c(Cl)cccc2Cl)cc2cnc(N3CCNCC3)nc21 |  |  |  |  |  | Non-Toxic | Non-Toxic | inhibition [8]: Active; inhibition (Mus musculus): Active; inhibition [9]: Active; inhibition [10]: Active; inhibition [11]: Active; inhibition [12]: Active; inhibition [13]: inactive; inhibition [14]: Active
CN1CCC(N2CCN(c3ncc4cc(-c5c(Cl)cc(NC(=O)C(C)(C)C)cc5Cl)c(=O)n(C)c4n3)CC2)CC1 | 3.2 | 8.9 | > 50 | Active | > 50 | Non-Toxic | Non-Toxic | inhibition [8]: Active; inhibition [10]: Active; inhibition [11]: Active; inhibition [12]: Active; inhibition [13]: inactive; inhibition [14]: Active
CSc1cccc(Nc2ncc3cc(-c4c(Cl)cccc4Cl)c(=O)n(C)c3n2)c1 |  |  |  |  |  |  |  | Activity (Homo sapiens [15]): 99.7%; Activity [16]: 99.5%; Activity [17]: Non-Toxic
Cn1c(=O)c(-c2c(Cl)cc(NC(=O)OC(C)(C)C)cc2Cl)cc2cnc(N3CCN(c4ccncc4)CC3)nc21 | 0 | 8 | > 50 | Active | > 50 | Non-Toxic | Non-Toxic | inhibition [8]: Active; inhibition [10]: Active; inhibition [11]: Active; inhibition [12]: Active; inhibition [13]: inactive; inhibition [14]: Active

Second part, led by results:

Activity (Homo sapiens [1]) [%] | Activity [3] [%] | inhibition [5] [%] | inhibition [6] | inhibition [7] [%] | SMILES | Activity [2] | Activity [4] | further results
20.8 | 10.5 | > 50 | Active | > 50 | CN1CCC(N2CCN(c3ncc4cc(-c5c(Cl)cccc5Cl)c(=O)n(C)c4n3)CC2)CC1 | Non-Toxic | Non-Toxic | 
 |  |  | Active |  | Cn1c(=O)c(-c2c(Cl)cccc2Cl)cc2cnc(N3CCN(Cc4ccccc4)CC3)nc21 | Non-Toxic | Toxic | 
 |  |  | Active |  | Cl.Cn1c(=O)c(-c2c(Cl)cccc2Cl)cc2cnc(N3CCN(C4CCNCC4)CC3)nc21 | Non-Toxic | Non-Toxic | 
 |  |  | Active |  | CN1CCN(c2ncc3cc(-c4c(Cl)cc(NC(=O)C(C)(C)C)cc4Cl)c(=O)n(C)c3n2)CC1 | Non-Toxic | Non-Toxic | 
 |  |  | Active |  | CN1CCN(c2ncc3cc(-c4cc(Cl)cc(Cl)c4)c(=O)n(C)c3n2)CC1 | Non-Toxic | Non-Toxic | 
